ChEMBL document CHEMBL4354800, “Amphiphilic nebramine-based hybrids Rescue legacy antibiotics from intrinsic resistance in multidrug-resistant Gram-negative bacilli” (Eur J Med Chem, 2019)

Legend:
Format in all cases: functional
Pseudomonas aeruginosa [1] = assay: Potentiation of ciprofloxacin-induced antibacterial activity against MDR/XDR Pseudomonas aeruginosa isolate 100036 harboring GyrA T83I mutant assessed as fold reduction in ciprofloxacin MIC at 9 uM incubated for 18 hrs by broth microdilution method
Pseudomonas aeruginosa [2] = assay: Potentiation of minocycline-induced antibacterial activity against MDR/XDR Pseudomonas aeruginosa isolate 101243 devoid of GyrA T83I mutant assessed as fold reduction in minocycline MIC at 9 uM incubated for 18 hrs by broth microdilution method
Pseudomonas aeruginosa [3] = assay: Potentiation of ciprofloxacin-induced antibacterial activity against MDR/XDR Pseudomonas aeruginosa isolate 101243 devoid of GyrA T83I mutant assessed as fold reduction in ciprofloxacin MIC at 9 uM incubated for 18 hrs by broth microdilution method
Pseudomonas aeruginosa [4] = assay: Potentiation of moxifloxacin-induced antibacterial activity against MDR/XDR Pseudomonas aeruginosa isolate PA259-96918 harboring GyrA T83I mutant assessed as fold reduction in moxifloxacin MIC at 9 uM incubated for 18 hrs by broth microdilution method
Summary of the method: (§1)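 CLSI broth microdilution. Overnight cultures were set to 0.5 McFarland in saline, diluted 1:50 in Mueller-Hinton broth to a final 5 × 10^5 CFU/mL, and incubated 18 h at 37 °C against 2-fold antibiotic dilutions. A fixed adjuvant level was present throughout. MIC = lowest concentration with no visible turbidity, confirmed at 590 nm. Potentiation = fold drop in antibiotic MIC versus antibiotic alone.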

Escherichia coli [5] = assay: Potentiation of minocycline-induced antibacterial activity against Escherichia coli 107115 assessed as fold reduction in minocycline MIC at 4.1 uM incubated for 18 hrs by broth dilution method
Summary of the method: (§2)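 Antibiotic MIC determined by CLSI broth microdilution (MHB, 5 × 10^5 CFU/mL, 18 h, 37 °C), once alone and once with a fixed concentration of the adjuvant. Potentiation is the ratio of the antibiotic MIC alone to its MIC in the presence of the adjuvant.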

Acinetobacter baumannii [6] = assay: Synergistic antibacterial activity against multidrug-resistant Acinetobacter baumannii AB92247 assessed as fractional inhibitory concentration index in presence of minocycline incubated for 18 hrs by broth dilution method
Klebsiella pneumoniae = assay: Potentiation of minocycline-induced antibacterial activity against Klebsiella pneumoniae 116381 assessed as fold reduction in minocycline MIC at 4.1 uM incubated for 18 hrs by broth dilution method; summary of the method: as §2
Pseudomonas aeruginosa [7] = assay: Potentiation of rifampicin-induced antibacterial activity against wild type Pseudomonas aeruginosa PAO1 assessed as fold reduction in rifampicin MIC at 4.1 uM incubated for 18 hrs by broth microdilution method; summary of the method: as §1
Escherichia coli [8] = assay: Potentiation of rifampicin-induced antibacterial activity against Escherichia coli 107115 assessed as fold reduction in rifampicin MIC at 4.1 uM incubated for 18 hrs by broth dilution method; summary of the method: as §2
Acinetobacter baumannii [9] = assay: Potentiation of minocycline-induced antibacterial activity against […] Acinetobacter baumannii ATCC 17978 assessed as fold reduction in minocycline MIC at 4.1 uM incubated for 18 hrs by broth dilution method; summary of the method: as §1
Pseudomonas aeruginosa [10] = assay: Potentiation of rifampicin-induced bactericidal activity in MDR/XDR Pseudomonas aeruginosa isolate PA259-96918 harboring GyrA T83I mutant assessed as complete eradication of bacteria at 4 ug/ml incubated for 4 hrs in presence of 1 to 4 ug/ml rifampicin by time kill curve assay
Summary of the method: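 Time-kill assay against XDR P. aeruginosa PA259. Overnight culture adjusted to 0.5 McFarland in saline, diluted 1:50 in LB. Incubated at 37 °C for 24 h with rifampicin and adjuvant, alone or combined at various concentrations. Aliquots taken at intervals, serially diluted in PBS and plated on LB agar. Colonies counted after 20 h at 37 °C. Untreated cells as control.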

Pseudomonas aeruginosa [11] = assay: Potentiation of minocycline-induced antibacterial activity against wild type Pseudomonas aeruginosa PAO1 assessed as fold reduction in minocycline MIC at 4.1 uM incubated for 18 hrs by broth microdilution method; summary of the method: as §2
Acinetobacter baumannii [12] = assay: Potentiation of rifampicin-induced antibacterial activity against multidrug-resistant Acinetobacter baumannii AB030 assessed as fold reduction in rifampicin MIC at 7.5 uM incubated for 18 hrs by broth dilution method; summary of the method: as §1
Pseudomonas aeruginosa [13] = assay: Potentiation of rifampicin-induced antimicrobial activity against MDR/XDR Pseudomonas aeruginosa isolate PA264-104354 harboring GyrA Thr83Ile mutant assessed as rifampicin MIC50 incubated for 18 hrs by broth microdilution method (reference value: 8 microg/ml); settings: isolate PA264-104354, 18 h
Acinetobacter baumannii [14] = assay: Antimicrobial activity against multidrug-resistant Acinetobacter baumannii AB030 incubated for 18 hrs by broth dilution method; settings: AB030, 18 h
Summary of the method: (§3)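 Broth microdilution per CLSI: overnight cultures set to 0.5 McFarland in saline, diluted 1:50 in Mueller-Hinton broth to a final 5 × 10^5 CFU/mL, added to 2-fold serial dilutions, incubated 18 h at 37 °C; MIC is the lowest concentration without visible turbidity, confirmed at 590 nm.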

Acinetobacter baumannii [15] = assay: Antimicrobial activity against multidrug-resistant Acinetobacter baumannii AB027 incubated for 18 hrs by broth dilution method; settings: AB027, 18 h; summary of the method: as §3
Acinetobacter baumannii [16] = assay: Synergistic antibacterial activity against multidrug-resistant Acinetobacter baumannii 110193 assessed as fractional inhibitory concentration index in presence of rifampicin incubated for 18 hrs by broth dilution method
Pseudomonas aeruginosa [17] = assay: Potentiation of rifampicin-induced antimicrobial activity against MDR/XDR Pseudomonas aeruginosa isolate PA259-96918 harboring GyrA Thr83Ile mutant assessed as rifampicin MIC50 incubated for 18 hrs by broth microdilution method (reference value: 8 microg/ml); settings: isolate PA259-96918, 18 h
Pseudomonas aeruginosa [18] = assay: Potentiation of minocycline-induced antibacterial activity against MDR/XDR Pseudomonas aeruginosa isolate 91433 devoid of GyrA T83I mutant assessed as fold reduction in minocycline MIC at 7.5 uM incubated for 18 hrs by broth microdilution method
Pseudomonas aeruginosa [19] = assay: Potentiation of rifampicin-induced antimicrobial activity against MDR/XDR Pseudomonas aeruginosa isolate PA260-97103 harboring GyrA Thr83Ile mutant assessed as rifampicin MIC50 incubated for 18 hrs by broth microdilution method (reference value: 8 microg/ml); settings: isolate PA260-97103, 18 h
Pseudomonas aeruginosa [20] = assay: Potentiation of rifampicin-induced antimicrobial activity against MDR/XDR Pseudomonas aeruginosa isolate 101243 devoid of GyrA Thr83Ile mutant assessed as rifampicin MIC50 incubated for 18 hrs by broth microdilution method (reference value: 8 microg/ml); settings: isolate 101243, 18 h
Pseudomonas aeruginosa [21] = assay: Potentiation of rifampicin-induced antibacterial activity against MDR/XDR Pseudomonas aeruginosa isolate 100036 harboring GyrA T83I mutant assessed as fold reduction in rifampicin MIC at 7.5 uM incubated for 18 hrs by broth microdilution method; summary of the method: as §1
Pseudomonas aeruginosa [22] = assay: Potentiation of moxifloxacin-induced antibacterial activity against MDR/XDR Pseudomonas aeruginosa isolate PA259-96918 harboring GyrA T83I mutant assessed as fold reduction in moxifloxacin MIC at 7.5 uM incubated for 18 hrs by broth microdilution method; summary of the method: as §1

SMILES: Cl.Cl.Cl.Cl.Cl.Cl.NC[C@H]1O[C@H](O[C@H]2[C@H](OCCCCCCCCCCN3CCN(Cc4cccc5ccccc45)CC3)[C@@H](O)[C@H](N)C[C@@H]2N)[C@H](N)C[C@@H]1O
- fold change (FC) (Pseudomonas aeruginosa [1]): 8
- fold change (FC) (Pseudomonas aeruginosa [2]): 8
- fold change (FC) (Pseudomonas aeruginosa [3]): 4
- fold change (FC) (Pseudomonas aeruginosa [4]): 64

SMILES: Cl.Cl.Cl.Cl.Cl.NC[C@H]1O[C@H](O[C@H]2[C@H](OCCCCCCCCCCCCN3CCN(c4cc5c(cc4F)c(=O)c(C(=O)O)cn5C4CC4)CC3)[C@@H](O)[C@H](N)C[C@@H]2N)[C@H](N)C[C@@H]1O
- fold change (FC) (Escherichia coli [5]): 16
- fractional inhibitory concentration index (FICI) (Acinetobacter baumannii [6]): 0.531
- fold change (FC) (Klebsiella pneumoniae): 16
- fold change (FC) (Pseudomonas aeruginosa [7]): >=256
- fold change (FC) (Escherichia coli [8]): >=256
- fold change (FC) (Acinetobacter baumannii [9]): 2
- Activity (Pseudomonas aeruginosa [10]): 100%
- fold change (FC) (Pseudomonas aeruginosa [11]): 32

SMILES: COc1c(N2C[C@@H]3CCCN(CCCCCCCCCCCCO[C@@H]4[C@@H](O)[C@H](N)C[C@H](N)[C@H]4O[C@H]4O[C@H](CN)[C@@H](O)C[C@H]4N)[C@@H]3C2)c(F)cc2c(=O)c(C(=O)O)cn(C3CC3)c12.Cl.Cl.Cl.Cl.Cl
- fold change (FC) (Acinetobacter baumannii [12]): 32
- MIC50 (Pseudomonas aeruginosa [13]): 0.06 µg/mL
- MIC (Acinetobacter baumannii [14]): > 16 µg/mL
- MIC (Acinetobacter baumannii [15]): > 256 µg/mL
- fractional inhibitory concentration index (FICI) (Acinetobacter baumannii [16]): 0.031 - 0.047
- MIC50 (Pseudomonas aeruginosa [17]): 0.06 µg/mL
- fold change (FC) (Pseudomonas aeruginosa [18]): 32
- MIC50 (Pseudomonas aeruginosa [19]): 0.06 µg/mL
- MIC50 (Pseudomonas aeruginosa [20]): 0.06 µg/mL
- fold change (FC) (Pseudomonas aeruginosa [21]): 256
- fold change (FC) (Pseudomonas aeruginosa [22]): 16
